Laboratory results: paper PMC6982536 (Nature chemical biology, 2019)

Columns and labels:
FKBP/FRB^T2098L = FKBP/FRB^T2098L (Homo sapiens, UniProt P42345+P62942, T2098L); assay type: cell-based; conditions: high ligand concentration, Fig. 3a conditions 11 and 12
NarX/NarL = assay type: cell-based
Method in brief: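 HEK293 (37 °C, 5% CO2, DMEM) seeded at 50 000 cells/well 24 h before Lipofectamine 2000 transfection with 400 ng DNA, including NarL and a NarL-inducible Cerulean reporter. After 4 h, medium was replaced with fresh medium ± ligand. At 48 h, cells were Accutase-detached for flow cytometry. Total intensity (mean Cerulean of reporter-positive cells × positive fraction) was normalised to mCherry transfection-control total intensity.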

FKBP/FRB = conditions: read-out: EC50 (published value); cited from earlier work
CMV promoter = assay: iRFP expression from the CMV promoter in HEK cells with ligand; assay type: cell-based; conditions: 1µM of procaterol or 2 µM of epinephrine vs DMEM
Method in brief: (§1)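 HEK293 cultured at 37 °C, 5% CO2 in DMEM were seeded at 50 000 cells/well 24 h before transfection. Transfection used 400 ng reporter-containing DNA with Lipofectamine 2000 (3.75 µl per 1 µg DNA). Four hours later, medium was swapped for fresh medium with or without ligand.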

EF1α promoter = assay: iRFP expression from the EF1α promoter in HEK cells with ligand; assay type: cell-based; conditions: 1µM of procaterol or 2 µM of epinephrine vs DMEM
Method in brief: as §1

[1] = molecular target: β2AR^∆C::V2R^∆N::H^mut / β-arrestin::N^mut (Homo sapiens, UniProt P07550); assay: GPCR/β-arrestin interaction rewired via TCS; assay type: cell-based

FKBP/FRB^T2098L, sequence (P62942 whole entry): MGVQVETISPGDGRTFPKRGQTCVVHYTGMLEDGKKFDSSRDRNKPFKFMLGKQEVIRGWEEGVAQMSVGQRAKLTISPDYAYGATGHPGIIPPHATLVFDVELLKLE
FKBP/FRB^T2098L, sequence (P42345 2012-2144 T2098L limits assumed): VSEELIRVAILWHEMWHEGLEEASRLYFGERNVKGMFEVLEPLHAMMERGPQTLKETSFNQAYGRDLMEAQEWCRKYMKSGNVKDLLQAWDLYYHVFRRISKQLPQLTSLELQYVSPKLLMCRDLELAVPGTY

Compound	dynamic range of ligand-induced signaling (FKBP/FRB^T2098L)	effect on wild-type NarX/NarL signaling (NarX/NarL; A/C, Fig. 3a conditions 2 and 3)	EC50 (FKBP/FRB)	induction of the CMV promoter (CMV promoter)	effect on EF1α promoter (EF1α promoter)	effect on signaling via NarX/NarL system (NarX/NarL; procaterol, Fig. 4b conditions 2 and 3)	EC50 [1]
CO[C@H]1[C@@H](O)[C@H](C)C[C@H](C)/C=C/C=C/C=C(\C)[C@@H](c2c[nH]c3c(C)cccc23)C[C@@H]2CC[C@@H](C)[C@@](O)(O2)C(=O)C(=O)N2CCCC[C@H]2C(=O)O[C@H]([C@H](C)C[C@@H]2CC[C@@H](O)[C@H](OC)C2)C[C@H](O)[C@H](C)/C=C(\C)[C@H]1O [A/C, C16-(S)-7-methylindolerapamycin]	above 3 orders of magnitude	did not affect	10 nM	–	–	–	–
CNC[C@H](O)c1ccc(O)c(O)c1 [Epinephrine]	–	–	–	factor of two	not affected	–	–
CCC(NC(C)C)C(O)c1ccc(O)c2[nH]c(=O)ccc12 (stereo not drawn) [Procaterol]	–	–	–	factor of two	not affected	did not affect	5 nM
